Where “and” joins values, the source holds several entries; their conditions need not be identical. Equal entries are not always repeated.
Legend:
human glioma T98G cells = experiment: Radiosurvival colony-forming ability; format: cell-based; conditions: compared with KU-60019
In short: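 T98G human glioma cells came from ATCC and grew in DMEM with 10% FBS and penicillin-streptomycin at 37°C, 5% CO2. Cultures were kept no longer than 2 months and tested mycoplasma-negative. Radiosensitization was scored as colony-forming ability after irradiation, with a reference ATM inhibitor run alongside.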

[1] = tested on: ATM targets including p53-S15, KAP1-S824, and ATM auto-phosphorylation at S1981; experiment: Western blotting of ATM target phosphorylation; format: cell-based; conditions: western blot
In short: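 Mouse GL261 cells were irradiated (5 Gy) or not and exposed to test compound 0.3, 1 or 3 µM, or KU-60019 3 µM as reference ATM inhibitor, or neither. Extracts were western blotted for p-p53 S15 and p-KAP1 S824, with GAPDH or KAP1 as loading controls, using Dylight-800 anti-rabbit and Alexa Fluor-680 anti-mouse secondaries.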

GL261 orthotopic glioma = experiment: Syngeneic orthotopic mouse glioma model GL261/C57bl6, survival with radiation; format: in vivo
mouse GL261 glioma cells = experiment: Mitotic catastrophe triple staining; format: cell-based; conditions: 24 hr
In short: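 GL261 cells on chamber slides (DMEM, 10% FBS, 37°C, 5% CO2) were treated with test compound 3 µM and/or 2 Gy, or left untreated. Fixed at 24 hr and immunostained for γ-H2AX, p-(S10)-histone H3 and cleaved caspase 3, with DAPI counterstain; confocal imaging. Triple-positive cells were counted as mitotic catastrophe and expressed as a fraction of all cells.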

Cell permeability = format: in vitro ADME
[2] = tested on: human HCT116 colon carcinoma cells; experiment: Aberrant mitoses in isogenic HCT116 cells; format: cell-based; conditions: HCT116 p53−/− cells
U87/shp53 cells [3] = experiment: Radiosensitization of U87/shp53 versus parental U87/puro cells; format: cell-based, human; conditions: AZ32 3 µM
[4] = tested on: intracranial NCI-H2228 (BM) tumors; experiment: NCI-H2228 non-small cell lung cancer brain metastasis model, survival; format: in vivo, mouse; conditions: nude mice, AZ32 50 mg/kg BID
In short: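 Luciferase-expressing NCI-H2228 lung cancer cells, grown in DMEM with 10% FBS, were implanted in the brains of nude mice. Mice were randomized to vehicle, radiation alone, test compound 50 mg/kg BID alone, or test compound plus radiation. Tumours were tracked by bioluminescence imaging and survival was followed.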

[5] = tested on: human glioma cell lines LN18, U1242, T98G, DBTRG, U87MG; experiment: Radiosurvival of human glioma cell line panel with AZ32; format: cell-based; conditions: LN18, U1242, T98G (mutant p53), U87MG (wild-type p53)
[6] = Tolerability of AZ32 plus head irradiation in mice; format: in vivo; conditions: C57bl6 mice, AZ32 and 2×5 Gy conformal SARRP
[7] = tested on: pp53 (S15), pKAP1 (S824) in mouse glioma GL261 cells; experiment: Western blotting of DDR in GL261 cells; format: cell-based; conditions: 5 Gy, AZ32 0.3, 1 or 3 µM
In short: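 Mouse GL261 glioma cells, grown in DMEM with 10% FBS, got 5 Gy or no irradiation plus test compound (0.3, 1 or 3 µM), reference ATM inhibitor (3 µM) or neither. Extracts were western blotted for p-p53 Ser15 and p-KAP1 Ser824, with GAPDH or KAP1 as loading controls. Detection used Dylight-800 anti-rabbit and Alexa Fluor-680 anti-mouse secondaries.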

mouse GL261 cells = experiment: Radiosurvival colony-forming assay, GL261; format: cell-based; conditions: AZ32 3 µM, 2 and 4 Gy
In short: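 Clonogenic radiosurvival in mouse GL261 cells grown in DMEM with 10% FBS. Cells were diluted and plated, exposed to test compound 3 µM or not, and irradiated at 0, 2 or 4 Gy. After about 2 weeks, colonies were stained with crystal violet and those of more than 50 cells were counted.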

ATR = ATR (Homo sapiens, UniProt Q13535); experiment: Kinase selectivity, biochemical PIKK enzyme activity: ATR
U87/shp53 cells [8] = experiment: Live cell imaging of aberrant mitoses in U87/shp53 versus parental cells; format: cell-based, human; conditions: AZ32 3 µM, 5 Gy, time-lapse 16 hrs
In short: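 U87 cells expressing H2B-mCherry and EGFP-Centrin2 were transduced with shp53 pLKO.1 puro or pBabe-puro, puromycin-selected and FACS-sorted mCherry+/EGFP+. They were grown 48–72 hr on glass-bottom dishes, given test compound 3 µM before 5 Gy, then imaged by spinning-disk confocal every 7 min from 2 hr post-IR for 16 hr. Aberrant mitoses were scored visually from chromatin and/or centrosome morphology.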

[9] = Mouse oral exposure: plasma and brain; format: in vivo; conditions: from Kpuu of Table 1
pS1981ATM = pS1981ATM (Homo sapiens, UniProt Q13315); experiment: ATM cell assay; format: cell-based; conditions: read-out: pS1981ATM IC50 (ATM cell IC50)
Chain of pS1981ATM (Q13315 whole entry): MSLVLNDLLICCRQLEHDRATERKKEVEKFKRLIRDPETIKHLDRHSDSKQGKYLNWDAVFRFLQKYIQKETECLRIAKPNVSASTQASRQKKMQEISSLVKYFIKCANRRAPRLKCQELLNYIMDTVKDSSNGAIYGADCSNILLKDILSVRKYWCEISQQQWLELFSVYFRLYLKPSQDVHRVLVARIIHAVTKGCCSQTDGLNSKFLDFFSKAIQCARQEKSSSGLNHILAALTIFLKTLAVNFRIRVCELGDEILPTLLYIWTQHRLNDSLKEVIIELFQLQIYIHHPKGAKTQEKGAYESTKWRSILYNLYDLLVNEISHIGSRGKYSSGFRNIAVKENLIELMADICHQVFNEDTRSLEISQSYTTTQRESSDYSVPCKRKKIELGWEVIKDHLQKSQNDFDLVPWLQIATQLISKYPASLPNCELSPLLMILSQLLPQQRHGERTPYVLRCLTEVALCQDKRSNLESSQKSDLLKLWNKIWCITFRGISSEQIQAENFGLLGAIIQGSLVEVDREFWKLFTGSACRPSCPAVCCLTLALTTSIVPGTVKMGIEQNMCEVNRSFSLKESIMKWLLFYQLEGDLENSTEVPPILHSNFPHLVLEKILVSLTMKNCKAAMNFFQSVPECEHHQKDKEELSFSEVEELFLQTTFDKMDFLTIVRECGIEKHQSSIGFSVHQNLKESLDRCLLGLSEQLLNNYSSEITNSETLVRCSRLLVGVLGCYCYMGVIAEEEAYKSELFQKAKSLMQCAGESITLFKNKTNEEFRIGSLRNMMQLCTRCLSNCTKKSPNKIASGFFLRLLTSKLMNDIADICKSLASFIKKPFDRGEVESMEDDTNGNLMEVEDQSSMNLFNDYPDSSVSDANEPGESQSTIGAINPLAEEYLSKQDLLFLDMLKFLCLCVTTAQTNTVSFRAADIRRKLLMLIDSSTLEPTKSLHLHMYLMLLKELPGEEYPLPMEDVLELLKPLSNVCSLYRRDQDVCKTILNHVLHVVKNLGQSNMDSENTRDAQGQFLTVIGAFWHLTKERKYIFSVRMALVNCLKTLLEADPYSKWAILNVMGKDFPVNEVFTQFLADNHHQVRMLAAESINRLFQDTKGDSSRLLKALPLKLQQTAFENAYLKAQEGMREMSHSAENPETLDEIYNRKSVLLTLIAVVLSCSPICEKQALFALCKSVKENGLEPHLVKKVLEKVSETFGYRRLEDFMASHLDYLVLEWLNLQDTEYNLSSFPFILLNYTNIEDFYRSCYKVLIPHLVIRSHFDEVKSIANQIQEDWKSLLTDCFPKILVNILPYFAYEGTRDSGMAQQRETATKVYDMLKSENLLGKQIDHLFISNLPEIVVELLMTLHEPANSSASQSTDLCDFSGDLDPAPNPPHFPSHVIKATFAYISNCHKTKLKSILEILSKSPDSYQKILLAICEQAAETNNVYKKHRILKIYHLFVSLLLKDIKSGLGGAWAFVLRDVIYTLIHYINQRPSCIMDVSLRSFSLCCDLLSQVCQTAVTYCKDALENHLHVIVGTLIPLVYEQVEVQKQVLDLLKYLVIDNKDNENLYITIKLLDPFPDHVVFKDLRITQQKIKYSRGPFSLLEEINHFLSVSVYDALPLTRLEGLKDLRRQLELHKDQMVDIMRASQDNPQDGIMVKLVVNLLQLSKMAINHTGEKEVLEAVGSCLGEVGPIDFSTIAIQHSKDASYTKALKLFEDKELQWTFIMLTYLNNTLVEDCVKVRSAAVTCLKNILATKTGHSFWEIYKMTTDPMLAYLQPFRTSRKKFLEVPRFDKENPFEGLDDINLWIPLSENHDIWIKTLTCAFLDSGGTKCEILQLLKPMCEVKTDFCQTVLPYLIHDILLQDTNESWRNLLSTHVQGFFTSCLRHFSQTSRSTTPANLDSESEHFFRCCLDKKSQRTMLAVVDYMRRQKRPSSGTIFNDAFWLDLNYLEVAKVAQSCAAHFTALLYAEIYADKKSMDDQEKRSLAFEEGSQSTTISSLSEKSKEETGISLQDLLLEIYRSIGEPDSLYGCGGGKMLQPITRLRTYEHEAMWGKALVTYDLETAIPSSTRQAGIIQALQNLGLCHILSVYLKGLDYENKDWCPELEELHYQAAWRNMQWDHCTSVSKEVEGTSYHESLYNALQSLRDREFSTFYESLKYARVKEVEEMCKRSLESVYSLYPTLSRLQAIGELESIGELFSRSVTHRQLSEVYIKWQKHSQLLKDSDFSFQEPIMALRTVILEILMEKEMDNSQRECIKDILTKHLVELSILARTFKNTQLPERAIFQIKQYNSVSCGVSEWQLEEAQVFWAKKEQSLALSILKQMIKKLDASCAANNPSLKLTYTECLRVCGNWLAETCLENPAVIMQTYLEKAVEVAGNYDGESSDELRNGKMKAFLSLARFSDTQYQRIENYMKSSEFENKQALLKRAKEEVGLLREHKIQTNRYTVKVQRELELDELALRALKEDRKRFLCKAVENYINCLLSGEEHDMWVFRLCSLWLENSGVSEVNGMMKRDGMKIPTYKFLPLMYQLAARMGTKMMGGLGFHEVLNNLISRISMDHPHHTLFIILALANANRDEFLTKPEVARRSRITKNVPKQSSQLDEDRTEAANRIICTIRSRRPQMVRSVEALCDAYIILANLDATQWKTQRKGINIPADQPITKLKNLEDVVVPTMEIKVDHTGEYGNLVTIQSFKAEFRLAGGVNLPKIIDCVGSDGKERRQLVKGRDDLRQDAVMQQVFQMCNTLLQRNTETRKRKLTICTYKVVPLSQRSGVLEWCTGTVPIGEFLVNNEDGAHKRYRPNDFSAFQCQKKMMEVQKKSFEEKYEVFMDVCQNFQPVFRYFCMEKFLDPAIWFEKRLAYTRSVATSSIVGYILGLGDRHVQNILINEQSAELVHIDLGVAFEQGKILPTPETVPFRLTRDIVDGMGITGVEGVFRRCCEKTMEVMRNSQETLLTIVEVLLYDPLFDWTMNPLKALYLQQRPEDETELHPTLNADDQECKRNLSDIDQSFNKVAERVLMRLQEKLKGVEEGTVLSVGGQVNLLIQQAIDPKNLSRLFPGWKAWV

[10] = tested on: human HCT116 colon carcinoma cells; experiment: CFA radiosurvival of isogenic HCT116 cells; format: cell-based; conditions: HCT116 p53+/+ cells versus mutant p53 cells

COCc1ccc(-c2ccc3ncc(C(N)=O)c(N[C@H](C)C4CCOCC4)c3c2)cn1 [AZ31, 6-[6-(methoxymethyl)-3-pyridinyl]-4-([(1R)-1-(tetrahydro-2H-pyran-4-yl)ethyl]amino)-3-quinolinecarboxamide]
Radiosensitization by colony-forming ability (human glioma T98G cells): radiosensitized cells to a similar extent as KU-60019 | Block of phosphorylation of ATM targets ([1]; p53-S15, KAP1-S824, ATM S1981): effectively blocked phosphorylation | Potency compared to KU-60019 in blocking ATM target phosphorylation ([1]; lanes 2–6): at least 10 fold | Radiosensitization of GL261 tumors (GL261 orthotopic glioma; administered orally, prolonged low radiation dose treatment schedule): unable to significantly radiosensitize tumors

CNC(=O)c1ccc(-c2cnc3cnc(-c4ccccc4)cn23)cc1 [AZ32]
Triple+ cells (mitotic catastrophe) of all cells (mouse GL261 glioma cells; AZ32 3 µM and radiation 2 Gy): 4% | Mitotic catastrophe in AZ32+IR over IR alone (mouse GL261 glioma cells; AZ32 3 µM, 2 Gy): 4 fold | Cell permeability (Cell permeability): high cell permeability | Aberrant mitoses and polyploidy cells on addition of AZ32 before IR [2]: almost a doubling of aberrant mitoses and polyploidy cells | Sensitivity of U87/shp53 cells to AZ32 radiosensitization relative to parental cells (U87/shp53 cells [3]): 2–4 fold | Survival of mice, AZ32 in combination with radiation [4]: survived much longer than mice in the radiation alone or AZ32 alone groups | Radiosensitization of human glioma cell line panel [5]: all radiosensitized in vitro | Radiation toxicity [6]: did not notice any radiation toxicity | Block of phosphorylation of p53 and KAP-1 after radiation [7]: blocked the phosphorylation of p53 and KAP-1 after radiation | Radiosensitization in radiosurvival colony-forming assay (mouse GL261 cells): became more radiosensitive | Selectivity over ATR (ATR): adequate selectivity over ATR | Aberrant mitoses in shp53 cells relative to parental cells (U87/shp53 cells [8]): 4.2 fold and ~ 4 fold | Enhancement of BBB penetration over AZ31 [9]: 8.7 fold | Survival versus radiation alone (GL261 orthotopic glioma; AZ32 200 mg/kg p.o. QD, whole-head 137-Cs irradiation 4×2.5 Gy): significantly (p = 0.019) prolonged the survival | IC50 (pS1981ATM): 310 nM | Sensitivity to AZ32 and radiation by CFA [10]: more sensitive to AZ32 and radiation compared to mutant p53 cells

C[C@@H]1CN(CC(=O)Nc2ccc3c(c2)Cc2cccc(-c4cc(=O)cc(N5CCOCC5)o4)c2S3)C[C@H](C)O1 [KU-60019, reference compound]
Radiosensitization of GL261 tumors (GL261 orthotopic glioma; administered intra-tumorally by CED immediately prior to radiation): radiosensitized by KU-60019 (p = 0.0001)

From article PMC6072596 (Molecular cancer therapeutics, 2018)
